Only some compounds are listed: those with a hit (about 1.8% of all), similar ones and a draw of the others.
TNAP inh hiacc = inhibitors of human TNAP at high phosphate acceptor concentration; P05186; purified TNAP, CDP-star luminescence, 1 M DEA; inhibition, % at 20 µM; actives 0.03% (n = 200,000); AID 1135;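 active = over 50% inhibition of tissue-nonspecific alkaline phosphatase at 20 µM in the single-dose screen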;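 also: plate controls were DMSO wells for no effect and EDTA-quenched wells as full inhibition for full effect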
Target sequence (P05186 whole entry, looked up): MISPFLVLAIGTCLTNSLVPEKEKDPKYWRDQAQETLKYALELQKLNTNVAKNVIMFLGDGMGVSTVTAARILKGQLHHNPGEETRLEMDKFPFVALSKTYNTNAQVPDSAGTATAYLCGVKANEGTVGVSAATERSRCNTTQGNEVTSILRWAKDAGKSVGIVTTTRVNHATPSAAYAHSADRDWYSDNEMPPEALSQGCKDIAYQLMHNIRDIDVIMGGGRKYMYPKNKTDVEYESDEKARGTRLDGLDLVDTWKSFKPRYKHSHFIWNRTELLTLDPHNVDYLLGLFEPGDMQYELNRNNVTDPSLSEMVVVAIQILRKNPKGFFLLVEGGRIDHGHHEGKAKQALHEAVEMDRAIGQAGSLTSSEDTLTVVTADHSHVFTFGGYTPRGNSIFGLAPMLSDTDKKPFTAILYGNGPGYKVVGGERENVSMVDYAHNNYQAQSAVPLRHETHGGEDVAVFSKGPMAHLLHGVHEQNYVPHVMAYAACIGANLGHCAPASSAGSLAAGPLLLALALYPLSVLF
TNAP inh no acc = blocks human TNAP activity with no phosphate acceptor present. purified TNAP, CDP-star luminescence, 30 min. actives 0.26% (n = 200,000). inhibition, % at 20 µM;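 active = tissue-nonspecific alkaline phosphatase inhibition above about 50% at 20 µM in the single-dose screen, limit read from the data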;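 also: 0% = DMSO negative control and 100% = EDTA positive control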
Autophagy HCS = alters autophagy in cells | AID 463193 | actives 0.98% (n = 190,000) | calls only at 10 µM (by protocol) | MEF GFP-LC3 puncta imaging; test concentration mostly 10 µM;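 active = percentage of spot-positive cells more than 3 SD above its plate mean, without a fluorescence outlier flag or 80% toxicity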;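 also: spot-positive cell cutoff set from DMSO-treated cells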
TNAP act hiacc = activators of human TNAP at high phosphate acceptor concentration; activation factor at 20 µM; purified TNAP, CDP-star luminescence, 1 M DEA, 30 min; active compounds read high; 0 = EDTA background, 1 = DMSO-only activity; 200,000 tested, under 10 active;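 active = activation factor at least 2 at 20 µM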
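Test system – human TNAP · Doses – 20 µM single point · Incubation – 30 min, room temperature · Signal – luminescent substrate turnover signal · Read-out basis – activation factor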
p47phox inh = blocks human p47phox regulatory protein of NADPH oxidases; inhibition, % at 24.7 µM; actives 0.53% (n = 220,000); P14598; p47phox/p22phox peptide binding, fluorescence polarization, 2 h; AID 1274;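 active = inhibition above about 30%, limit read from the data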;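 also: 0% = p47phox with labelled peptide and 100% = labelled peptide alone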
Ins promoter up = MIN6 insulin promoter up-regulation | z-score at 5 µM | MIN6 insulin promoter-GFP reporter, high-content imaging; active compounds read high | AID 1625 | actives 0.3% (n = 190,000);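 active = z-score above 3 at 5 µM with at least 500 cells counted in the well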
* = called active by the depositor; i = inactive; ? = inconclusive; nt = not tested or not shown; + = active, no number.

SMILES	TNAP inh hiacc	TNAP inh no acc	Autophagy HCS	TNAP act hiacc	p47phox inh	Ins promoter up
O=C(Nc1nc2ccccc2s1)C1CCN(S(=O)(=O)c2cc([N+](=O)[O-])ccc2Cl)CC1	nt	nt	nt	nt	-3	?
CCC(=O)NC(NC(=S)Nc1c(C)n(C)n(-c2ccccc2)c1=O)C(Cl)(Cl)Cl (stereo unspecified)	-4	-2	i	1	-8	-0.34
O=C(c1ccccc1)C(Sc1ncn[nH]1)c1ccccc1 (stereo unspecified)	17	10	i	0.8	-6	-0.45
CCOC(=O)/C=c1\s/c(=C\c2ccccc2C)c(=O)n1CC(=O)NCc1ccc2c(c1)OCO2	5	-7	i	0.9	-48	-0.15
O=C(/C=C/Nc1ccc([N+](=O)[O-])cc1)c1ccc(Br)cc1	0	-8	+	1	3	-0.23
COc1ccccc1NC(=O)CSc1ccc2nnc(-c3ccc(C)cc3)n2n1	-1	1	i	1	35*	-0.01
Cc1ccc(C(C(=O)NCc2ccco2)N(Cc2ccco2)C(=O)CNC(=O)c2ccco2)cc1 (stereo unspecified)	0	-5	i	1	67*	1.9
O=C(Cn1c2ccccc2c(=O)c2ccccc21)N/N=C/c1cc([N+](=O)[O-])ccc1N1CCCCC1	6	4	+	0.9	2	-0.53
COC(=O)c1cccnc1-n1c(=O)c2cccnc2n(Cc2cccc(C(F)(F)F)c2)c1=O	-3	-4	i	1	-7	-0.1
CCN1CCN(CC(=O)Nc2cc(C(F)(F)F)ccc2OCCOC)CC1	nt	nt	nt	nt	-8	-0.62
C=C(C)c1cccc(C(C)(C)NC(=O)N(C)C2CCN(C)CC2)c1	-9	-15	i	1.1	110*	nt
Cn1c(=O)n(C)c2cc(/C=N/NC(N)=S)ccc21	-5	-5	i	1.1	-4	-0.29
CC(C)NC(=O)CCNC(=O)c1ccc(F)cc1	nt	nt	i	nt	-3	nt
CN1CCN(CC(=O)n2c3c(c4ccccc42)CCCC3)CC1	-6	8	+	1.1	-5	-0.16
COCCn1nnnc1SCC(=O)c1ccc(F)cc1	-5	-12	i	1	-12	nt
Cc1cc(C(=O)COC(=O)c2ccccc2Br)c(C)n1CC1CCCO1 (stereo unspecified)	nt	nt	nt	nt	-20	0.03
O=C(CO/N=C/c1ccc(OC(F)F)cc1)NC1CCCC1	-2	-18	i	1	-15	0.18
O=C(CN1C(=O)C2C3CC(C(Br)C3Br)C2C1=O)N1CCN(Cc2ccccc2)CC1 (stereo unspecified)	nt	nt	nt	nt	-15	-0.09
Cc1cc(NCCN2CCOCC2)n2nc(C)c(-c3ccc(Cl)cc3)c2n1	2	-2	+	1	-8	0.79
Oc1cccc2ccc[n+](CC(O)Cn3c4ccccc4c4ccccc43)c12 (stereo unspecified)	12	18	i	0.9	38*	0.07
CC(NC(=O)Cn1cccc1C(=O)c1ccccc1)c1ccc2c(c1)OCCO2 (stereo unspecified)	-2	-12	i	1	71*	nt
Cn1nc(C(=O)OCC(=O)Nc2ccc(S(N)(=O)=O)cc2)c2ccccc2c1=O	nt	nt	nt	nt	1	-0.35
FC(F)(F)c1ccccc1NC(=S)N1CCc2ccccc2C1	-5	-9	+	1	-9	-2.2
C[n+]1cc(C(=O)N2CCCCC2)ccc1/C=C/c1c[nH]c2ccccc12	19	20	i	0.8	-167	4*
COc1cccc2sc(Nc3nnc(-c4ccc(F)cc4)o3)nc12	-3	-17	i	1	-15	nt
CCOc1ccc(N=C2NC(=O)S/C2=C\c2ccc(OC)cc2)cc1	-3	-7	+	1	-2	nt
CN(C)Cc1cc(CCNC(=O)c2ccc(Cl)cc2)ccc1O	-9	1	i	1.1	-8	-0.04
Cc1ccc(-c2nnc(Nc3ccc4c(c3)OCO4)c3ccccc23)cc1S(=O)(=O)NC(C)C	-3	-20	i	1	-9	-0.66
O=S(CC1CC1(Cl)Cl)CC1CC1(Cl)Cl (stereo unspecified)	-4	-2	+	1	-6	0.11
CCn1c(=O)cc(SCC(=O)NCc2ccco2)c2ccccc21	-4	-4	+	1	-4	-0.71
